Screening results as filed in PubChem.
MDM2 E3 inh: inhibitors of human Mdm2 E3 ubiquitin ligase; Q00987; cell-based MDM2 ubiquitination luciferase reporter, 2 h; 0 = plate control, 100 = twice control, blank-subtracted; signal enhancement, % at 5 µM; actives 0.11% (n = 210,000);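 active = signal enhancement of 30% or more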;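 note: luminescence tracks abundance of the self-degrading MDM2-luciferase fusion protein; higher signal means inhibition of MDM2 E3 ligase activity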
Target sequence (Q00987 whole entry, looked up, the tested form may be a part): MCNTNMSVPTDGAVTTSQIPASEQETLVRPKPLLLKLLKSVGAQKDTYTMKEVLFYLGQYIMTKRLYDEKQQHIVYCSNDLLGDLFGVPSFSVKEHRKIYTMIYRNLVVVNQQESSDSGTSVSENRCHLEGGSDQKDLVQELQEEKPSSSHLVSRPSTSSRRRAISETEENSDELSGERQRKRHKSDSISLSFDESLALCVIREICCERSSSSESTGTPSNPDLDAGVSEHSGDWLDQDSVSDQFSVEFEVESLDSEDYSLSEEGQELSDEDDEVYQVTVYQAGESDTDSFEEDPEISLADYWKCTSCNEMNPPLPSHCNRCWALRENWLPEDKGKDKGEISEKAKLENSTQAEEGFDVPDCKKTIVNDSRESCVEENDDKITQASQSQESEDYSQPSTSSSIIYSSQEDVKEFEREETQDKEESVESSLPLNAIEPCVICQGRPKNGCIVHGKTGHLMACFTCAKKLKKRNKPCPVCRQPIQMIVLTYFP
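Assay system: stable mammalian line carrying autodegrading MDM2–luciferase fusion reporter; amount: 2000 cells seeded into each well; buffer or medium: DMEM; benchmarks: plate control and blank wells; signal: luciferase luminescence; timing: 2 h compound exposure at 37 °C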
HSV augment: increases HSV replication in cells | actives 0.005% (n = 220,000) | maximum fold increase | HSV replication augmentation in cells, fold increase; in the data active = maximum fold increase above about 1.5; inconclusive = no clear call, values can overlap the other calls; tested in PC3 cells
HSF-1 act: increases HSF-1 driven luciferase reporter signal. AID 504408. activation, % at 9 µM. actives 1.7% (n = 300,000). NIH3T3-HGL HSF-1 luciferase reporter, MG132, 8 h; 100% = twice DMSO control signal;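 active = mean replicate activation of at least 50% with a set share of replicates each reaching 50%; inconclusive = only one of those two conditions met; inactive = mean below 50% and too few replicates reaching it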;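 note: 0% = median of the neutral control wells and 100% = twice that signal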
Rad51 HR inh: Rad51 (human) homologous recombination inhibition; hRad51 DNA strand exchange, fluorescence dequenching; inhibition, % at 10 µM; actives 0.085% (n = 200,000); AID 1385;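 active = inhibition above 40% at the single screening dose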;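 note: 0% = DMSO control wells and 100% = blanks with heterologous ssDNA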
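Material: human Rad51–ssDNA filaments; Probe or stimulus: labelled 47-mer dsDNA for strand exchange; Doses: single 10 µM dose; Incubation: 37 °C 15-min filament assembly, 30-min compound preincubation, 15-min exchange; Technique: FRET fluorescence dequenching, excitation 485 nm, emission 520 nm; Measure: Fluorescence-based percent inhibition, control- and blank-normalised; Benchmarks: plate control and blank wells.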
HSF1 inhib: HSF1 inhibition. NIH3T3-HGL HSE-luciferase, MG132-induced, luminescence 8 h; hits give low values. activity change, negative = inhibition, % at 7.5 µM (by protocol). actives 0.77% (n = 300,000);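 active = more than half of replicate wells show activity change below -50%, luminescence cut by over half; inconclusive = some wells, but at most half, below -50%; inactive = no replicate well below -50%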;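 note: luciferase reports HSF-1 transcriptional activity via heat shock element; 0% = median of DMSO wells and -100% = zero luminescence signal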
Hsp70 act: switches on Hsp70 transcription; activation, % at 10 µM; actives 0.04% (n = 200,000); HeLa Hsp70 promoter luciferase reporter, luminescence; scaled: vehicle 0, proteasome-inhibitor control 100%;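 active = activation above the mean across all tested compounds plus 3 SD, cutoff set per campaign, cut at about 5.5% in these data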;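 note: 100% = MG132 at 30 µM as the positive control and 0% = DMSO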
* = called active by the depositor; i = inactive; ? = inconclusive; nt = no result given. Rows were chosen to be rich in hits. Some 2.6% of all compounds tested hit in one or more screens of this group.

SMILES	MDM2 E3 inh	HSV augment	HSF-1 act	Rad51 HR inh	HSF1 inhib	Hsp70 act
Cc1nn(CC(=O)NCc2ccc(OC(C)C)cc2)c(=O)c2cc(-c3ccccc3)nn12	nt	nt	3	nt	0	nt
O=S(=O)(CCSc1nc2ccccc2s1)c1nc2ccccc2s1	-25	i	95*	7	62	0
COC(=O)C1NN=C(C(=O)c2ccc(Cl)cc2)C1c1ccc(OC)cc1 (configuration not stated)	2	i	54*	16	19	-1
N#Cc1cccn1-c1nccs1	-8	i	-89	-2	-86*	0
O=C(/C=C/c1ccccc1[N+](=O)[O-])c1ccccc1Br	0	i	65*	-139	43	0
COc1ccc(-n2nnc3c(=O)n(CC(=O)N4CCCc5ccccc54)cnc32)cc1	nt	i	1	-6	-2	0
CC(=O)Nc1nnc(SCC(=O)c2ccc(F)cc2)s1	-17	i	104*	4	92	0
COc1cccc(NC(=O)c2ccccc2N2C(=O)C3C4C=CC(C4)C3C2=O)c1 (configuration not stated)	nt	nt	5	nt	4	nt
COC(=O)CSc1nccc(C)n1	-7	i	-26	nt	-20	0
COc1ccccc1-n1c(C)c(C(=O)O)c2cc(OC)c3ccccc3c21	nt	nt	5	nt	2	nt
CN(CC(=O)NCc1cccnc1)S(=O)(=O)c1ccc2c(c1)c(=O)n(C)c(=O)n2C	-9	i	-89	8	-86*	0
Clc1ccc(-c2cccs2)nn1	-6	i	-17	2	-7	0
COC(=O)c1ccccc1NC(=O)Nc1cccs1	nt	i	66*	-3	32	0
Cc1ccc(S(=O)(=O)Nc2cccnc2)c(C)c1C	nt	nt	-87	nt	-83*	nt
N#C/C(=C/c1cccc(C(F)(F)F)c1)c1nc(CCN2C(=O)c3ccccc3C2=O)cs1	-10	i	-65	-6	-59*	0
c1ccc(-c2nc(CSc3n[nH]c(-c4cccs4)n3)cs2)cc1	-7	i	60*	5	14	0
CCOc1cc(C2NN=C(c3ccccc3)S2)ccc1OCc1ccc(F)cc1 (configuration not stated)	-39	i	56*	-12	30	0
COc1ccc(NC(=O)C2CCN(S(=O)(=O)c3cccc4cccnc34)CC2)cc1	-9	i	-2	1	-2	0
Cc1noc(C)c1C(=O)NC1=NCCS1	nt	nt	2	nt	-15	nt
COc1ccccc1OCC(=O)Nc1ccc(-c2nnc(-c3ccco3)o2)cc1	6	i	24	-5	9	0
C=CCn1c(-c2cccc3ccccc23)n[nH]c1=S	-5	i	-79	-2	-73*	0
CN(c1ccccc1C(=O)Nc1cccc(Br)c1)S(=O)(=O)c1ccccc1	nt	nt	17	nt	5	nt
COc1ccc(C(=O)Nc2ccc(S(=O)(=O)Nc3onc(C)c3C)cc2)c(OC)c1	-6	i	0	10	-4	0
Cc1ccn2cc(-c3cnoc3C)nc2c1	nt	i	16	8	2	0
c1ccc(CCSc2nccn2-c2ccccc2)cc1	-13	i	58*	3	36	0
SMILES	MDM2 E3 inh	HSV augment	HSF-1 act	Rad51 HR inh	HSF1 inhib	Hsp70 act
COc1ccc(/C=N/NC(=O)C(N)=O)c(OC)c1OC	-16	i	7	16	0	0
CC1(C)Cc2c(C#N)c(N)n(-c3ccccc3)c(=S)c2CO1	-6	i	?	2	28	nt
CCn1ncc(Br)c1C(=O)Nc1ccc(C(C)C)cc1	nt	nt	59*	nt	25	nt
COc1ccc(CNC(=O)c2cnc3scc(C)n3c2=O)cc1	2	i	-78	1	-70*	0
CC(=O)c1cc(C(=O)Nc2ccc3ccccc3c2)c(C)o1	nt	nt	-3	nt	6	nt
Cc1c(C(=O)Nc2ccccc2)c2ccc(C(F)(F)F)cc2n1O	nt	nt	-9	nt	0	nt
N/C(Cc1ccc([N+](=O)[O-])cc1)=N\OC(=O)c1ccccc1F	-6	i	66*	nt	49	0
COc1ccc(/C=C2\CN(Cc3ccccc3)C/C(=C\c3ccc(OC)c(O)c3)C2=O)cc1O	nt	nt	91*	nt	84	nt
CC1=C(C(=O)Nc2ccc(C)cc2C)C(c2ccc(Cl)cc2)n2nc(C(=O)OC(C)C)nc2N1 (configuration not stated)	-3	i	-9	0	-13	0
COc1cc(Cl)ccc1OCc1cc(C(=O)NC(C)Cc2cnccn2)no1 (configuration not stated)	nt	nt	59*	nt	38	nt
Cc1ccc(C(=O)c2c(C)oc3c2C(=O)C(=O)c2ccccc2-3)cc1	-5	i	14	9	16	0
CCOC(=O)N1CCN(C(=O)CN(c2ccccc2)S(C)(=O)=O)CC1	-13	i	3	-3	1	1
O=S(=O)(Nc1cc(Cl)cc(Cl)c1)N1CCOCC1	nt	nt	1	nt	-9	nt
Cc1sc2ncnc(OCC(=O)N3CCN(C(=O)c4ccco4)CC3)c2c1C	-12	i	7	23	-4	0
CSc1nc2nccc(/C=C\c3ccccc3)n2n1	-3	i	56*	-6	36	1
Cc1cc(C=C2C(=O)c3ccccc3C2=O)c(C)n1-c1ccccc1	-80	i	-57	0	?	0
O=C(c1ccco1)N(Cc1ccc([N+](=O)[O-])cc1)c1ccc(Br)cc1	-11	i	57*	-2	23	0
CCn1c(COc2ccc(C)cc2)nnc1SCC(=O)Nc1ccc2c(c1)OCCO2	-10	i	-76	-5	-71*	0
CCOC(=O)c1ccc(-c2ccc(/C=N/NC(=O)Cc3nnc(N)s3)o2)cc1	-5	i	71*	-25	27	nt
CN(c1ccc(Cl)cc1)S(=O)(=O)c1nnc(NC(=O)C(C)(C)C)s1	nt	nt	-3	nt	-1	nt
COCCC(=O)N1CCC(Oc2ccc(C(=O)N3CCCCC3CCO)cc2)CC1 (configuration not stated)	nt	nt	13	nt	5	nt
COc1cc(OC)c(NC(=O)/C=C/C(=O)O)cc1Cl	-26	i	4	-10	3	nt
O=C1OC2(CCCCC2)OC(=O)C1=CNc1ccc2c(c1)OCO2	13	i	5	-1	-1	0
CN(C)c1nc(NC(C)(C)C)nc(SCC(=O)Nc2ccccc2)n1	-8	i	66*	4	22	0
CCN(CC)S(=O)(=O)c1ccc2c(c1)nc(SC(C)C(N)=O)n2-c1ccc(OC)cc1 (configuration not stated)	-11	i	-8	63*	2	0
